ChEMBL document CHEMBL1932920
Calls of active or inactive are those of the source.

Experiments:
Arabidopsis thaliana [1] = assay: Binding affinity to POPL in Arabidopsis thaliana leaf extracts pre-incubated with 100 uM paraoxon for 30 mins at 5 uM after 1 hr using SDS-PAGE followed by nanoLC-ESI-MS/MS analysis
Outline: (§1)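 Extract from 2 g frozen leaves of 4-week-old A. thaliana Col-0, ground, taken up in water, cleared 5 min at 16,000×g. Labeled with 5 µM probe, biotinylated targets pulled down on avidin beads, run on 1D SDS–PAGE and fluorescence-scanned. Bands excised, digested in-gel, and analysed by nanoLC-ESI-MS/MS on LTQ Velos (C18, 5–40% acetonitrile over 90 min, 300 nL/min, positive mode, m/z 400–1600).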

[2] = molecular target: T1, Serine carboxypeptidase-like 48 (Arabidopsis thaliana) (UniProt Q56WF8); assay: Binding affinity to SCPL48 in Arabidopsis thaliana leaf extracts pre-incubated with 100 uM paraoxon for 30 mins at 5 uM after 1 hr using SDS-PAGE followed by nanoLC-ESI-MS/MS analysis; outline: as §1
T1 sequence (whole entry): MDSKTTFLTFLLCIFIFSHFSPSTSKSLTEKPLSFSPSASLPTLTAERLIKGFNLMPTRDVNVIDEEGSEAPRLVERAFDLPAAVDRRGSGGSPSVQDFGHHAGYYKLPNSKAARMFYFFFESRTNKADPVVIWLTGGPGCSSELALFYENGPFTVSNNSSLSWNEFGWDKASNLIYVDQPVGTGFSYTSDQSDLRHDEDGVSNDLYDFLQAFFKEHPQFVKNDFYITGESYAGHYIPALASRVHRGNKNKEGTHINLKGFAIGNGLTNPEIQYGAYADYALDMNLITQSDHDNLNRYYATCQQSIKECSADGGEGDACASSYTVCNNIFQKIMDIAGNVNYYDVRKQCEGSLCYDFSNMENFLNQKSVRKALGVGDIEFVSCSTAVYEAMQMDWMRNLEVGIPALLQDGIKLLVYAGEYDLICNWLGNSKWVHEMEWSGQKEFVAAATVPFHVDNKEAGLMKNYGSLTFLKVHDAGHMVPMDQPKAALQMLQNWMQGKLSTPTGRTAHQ

[3] = molecular target: T2, Probable carboxylesterase 12 (Arabidopsis thaliana) (UniProt Q9SMN0); assay: Binding affinity to Arabidopsis thaliana CXE12 overexpressed in agroin filtreated Nicotiana benthamiana leaf extracts pre-incubated with 100 uM paraoxon for 30 mins at 2 uM after 1 hr using SDS-PAGE followed by nanoLC-ESI-MS/MS analysis
T2 sequence (whole entry): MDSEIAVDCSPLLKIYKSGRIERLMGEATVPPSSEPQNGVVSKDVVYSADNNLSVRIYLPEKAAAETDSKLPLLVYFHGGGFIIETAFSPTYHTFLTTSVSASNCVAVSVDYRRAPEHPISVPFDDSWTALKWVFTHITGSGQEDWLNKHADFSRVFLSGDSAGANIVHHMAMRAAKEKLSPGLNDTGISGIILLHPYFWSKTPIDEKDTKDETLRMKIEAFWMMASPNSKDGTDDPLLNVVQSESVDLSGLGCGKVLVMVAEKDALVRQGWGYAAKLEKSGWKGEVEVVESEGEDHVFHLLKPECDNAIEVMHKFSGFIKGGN
Outline: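 CXE12 cDNA in binary vector, Agrobacterium GV3101 pMP90, co-infiltrated with p19 silencing-suppressor strain into 4-week-old N. benthamiana leaves (p19 alone as control). Leaf extracts preincubated 30 min with 100 µM paraoxon or DMSO, then labeled 1 h with 2 µM probe. Reactions stopped in gel loading buffer, proteins resolved on gels, fluorescence scanning.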

[4] = molecular target: T3, Probable carboxylesterase 7 (Arabidopsis thaliana) (UniProt Q9ZQ91); assay: Binding affinity to CXE7 in Arabidopsis thaliana leaf extracts pre-incubated with 100 uM paraoxon for 30 mins at 5 uM after 1 hr using SDS-PAGE followed by nanoLC-ESI-MS/MS analysis; outline: as §1
T3 sequence (whole entry): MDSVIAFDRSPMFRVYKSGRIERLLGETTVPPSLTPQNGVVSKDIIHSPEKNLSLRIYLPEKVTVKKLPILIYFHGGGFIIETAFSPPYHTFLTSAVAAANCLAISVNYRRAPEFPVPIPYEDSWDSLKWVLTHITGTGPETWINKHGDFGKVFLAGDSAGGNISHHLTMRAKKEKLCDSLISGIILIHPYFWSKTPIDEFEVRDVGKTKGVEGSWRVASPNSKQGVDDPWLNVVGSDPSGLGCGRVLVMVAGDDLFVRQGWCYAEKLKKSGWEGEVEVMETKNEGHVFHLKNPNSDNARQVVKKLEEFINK

[5] = molecular target: T2, Probable carboxylesterase 12 (Arabidopsis thaliana); assay: Binding affinity to CXE12 in Arabidopsis thaliana leaf extracts pre-incubated with 100 uM paraoxon for 30 mins at 5 uM after 1 hr using SDS-PAGE followed by nanoLC-ESI-MS/MS analysis; outline: as §1
[6] = molecular target: T1, Serine carboxypeptidase-like 48 (Arabidopsis thaliana); assay: Binding affinity to SCPL48 in Arabidopsis thaliana leaf extracts at 4 to 20 uM after 1 hr using SDS-PAGE followed by nanoLC-ESI-MS/MS analysis
[7] = molecular target: T3, Probable carboxylesterase 7 (Arabidopsis thaliana); assay: Binding affinity to CXE7 in Arabidopsis thaliana leaf extracts at 4 to 20 uM after 1 hr using SDS-PAGE followed by nanoLC-ESI-MS/MS analysis
Arabidopsis thaliana [8] = assay: Binding affinity to POPL in Arabidopsis thaliana leaf extracts at 4 to 20 uM after 1 hr using SDS-PAGE followed by nanoLC-ESI-MS/MS analysis
[9] = molecular target: T2, Probable carboxylesterase 12 (Arabidopsis thaliana); assay: Binding affinity to CXE12 in Arabidopsis thaliana leaf extracts at 4 to 20 uM after 1 hr using SDS-PAGE followed by nanoLC-ESI-MS/MS analysis

Measured: Activity

CCOP(=O)(CCOCCOCCOCCOC(=O)NCc1cn(CCCCCNC(=O)CCC(=O)N[C@@H](CCCCNC(=O)CCCCC[C@@H]2SC[C@@H]3NC(=O)N[C@@H]32)C(=O)NCCCCCNC(=O)c2ccc(-c3c4ccc(=[N+](C)C)cc-4oc4cc(N(C)C)ccc34)c(C(=O)[O-])c2)nn1)Oc1ccc([N+](=O)[O-])cc1 (some centres undefined)
active: Arabidopsis thaliana [1] | [2] | [3] | [4] | [5]

C#CCNC(=O)OCCOCCOCCOCCP(=O)(OCC)Oc1ccc([N+](=O)[O-])cc1 (centres undefined)
active: [6] | [7] | Arabidopsis thaliana [8] | [9]
